The values that follow come from ChEMBL document CHEMBL3102735, “Enhancing the pharmacodynamic profile of a class of selective COX-2 inhibiting nitric oxide donors” (Bioorg Med Chem, 2014).

Data set [1] deals with Mus musculus. Kind of data set: Analgesic activity in po dosed Swiss albino mouse assessed as reduction of acetic acid-induced writhing measured every 10 mins after 5 mins of administration. Format: functional, organism-based. The method, boiled down: (§1)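 Male Swiss albino mice (23–25 g), compound given orally in CMC vehicle; writhing induced by 0.6% acetic acid (10 mL/kg) ip. Stretching movements counted for 10 min, starting 5 min after administration; percent reduction versus CMC-treated animals.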
(Writhing tests count abdominal constrictions after an irritant is injected.)

Data set [2] has as its system Thoracic aorta. Kind of data set: Ex vivo vasorelaxant activity in Wistar rat endothelium thoracic aortic ring assessed as reduction of KCl-induced contraction in presence of guanylate cyclase inhibitor ODQ. Format: functional. The procedure, abridged:
(§2)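 Endothelium-denuded thoracic aortic rings from male Wistar rats (250–350 g) in oxygenated Tyrode-type buffer at 37 °C, isometric tension recording. Rings precontracted with 30 mM KCl, then 3-fold increasing compound concentrations (1 nM–10 µM) added, also with 1 µM ODQ preincubated. Emax as % of KCl tone; pIC50; mean ± SE of 6–10 experiments.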

In data set [3] the test system is J774. Kind of data set: Selectivity index, ratio of IC50 for COX-1 to IC50 for COX-2 in mouse J774 cells. Format: cell-based. The method, boiled down: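 J774 macrophages stimulated 24 h with E. coli LPS (10 µg/mL) to induce COX-2, with or without compound (0.01–10 µM); supernatant PGE2 by RIA. Triplicate wells, three experiments, percent inhibition versus control, IC50 by sigmoidal fit; selectivity as COX-1/COX-2 IC50 ratio.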

Data set [4] addresses T1, Prostaglandin G/H synthase 1 (Mus musculus, UniProt P22437).
T1 sequence (P22437 whole entry): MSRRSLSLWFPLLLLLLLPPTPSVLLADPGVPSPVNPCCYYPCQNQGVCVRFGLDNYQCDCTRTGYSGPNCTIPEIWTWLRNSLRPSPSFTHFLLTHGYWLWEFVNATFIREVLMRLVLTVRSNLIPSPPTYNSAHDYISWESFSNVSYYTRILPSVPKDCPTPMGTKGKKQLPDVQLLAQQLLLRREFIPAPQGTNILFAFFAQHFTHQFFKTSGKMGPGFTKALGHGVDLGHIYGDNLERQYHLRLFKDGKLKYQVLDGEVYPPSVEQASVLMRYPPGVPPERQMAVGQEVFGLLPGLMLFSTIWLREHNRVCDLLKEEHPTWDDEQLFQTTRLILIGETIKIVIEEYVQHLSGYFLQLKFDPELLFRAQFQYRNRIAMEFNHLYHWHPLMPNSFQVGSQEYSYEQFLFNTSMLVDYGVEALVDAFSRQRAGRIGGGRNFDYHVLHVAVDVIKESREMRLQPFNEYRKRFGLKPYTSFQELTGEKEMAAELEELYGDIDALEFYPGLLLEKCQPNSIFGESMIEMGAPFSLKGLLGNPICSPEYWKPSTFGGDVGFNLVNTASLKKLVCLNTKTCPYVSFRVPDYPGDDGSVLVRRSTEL
Kind of data set: Inhibition of COX-1 in mouse J774 cells using arachidonic acid as substrate assessed as inhibition of prostaglandin E2 production preincubated for 15 mins followed by substrate addition measured after 30 mins by RIA. Format: cell-based. The method, boiled down:
(§3)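 J774 murine macrophages pretreated 15 min with compound (10 µM; lower concentrations 0.01–1 µM where needed), then incubated 30 min at 37 °C with 15 µM arachidonic acid; supernatant PGE2 measured by RIA. Triplicate wells, mean of three experiments of percent inhibition versus control; IC50 by sigmoidal fit.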

Data set [5] addresses T2, Prostaglandin G/H synthase 2 (Mus musculus) (UniProt Q05769).
T2 sequence (whole entry): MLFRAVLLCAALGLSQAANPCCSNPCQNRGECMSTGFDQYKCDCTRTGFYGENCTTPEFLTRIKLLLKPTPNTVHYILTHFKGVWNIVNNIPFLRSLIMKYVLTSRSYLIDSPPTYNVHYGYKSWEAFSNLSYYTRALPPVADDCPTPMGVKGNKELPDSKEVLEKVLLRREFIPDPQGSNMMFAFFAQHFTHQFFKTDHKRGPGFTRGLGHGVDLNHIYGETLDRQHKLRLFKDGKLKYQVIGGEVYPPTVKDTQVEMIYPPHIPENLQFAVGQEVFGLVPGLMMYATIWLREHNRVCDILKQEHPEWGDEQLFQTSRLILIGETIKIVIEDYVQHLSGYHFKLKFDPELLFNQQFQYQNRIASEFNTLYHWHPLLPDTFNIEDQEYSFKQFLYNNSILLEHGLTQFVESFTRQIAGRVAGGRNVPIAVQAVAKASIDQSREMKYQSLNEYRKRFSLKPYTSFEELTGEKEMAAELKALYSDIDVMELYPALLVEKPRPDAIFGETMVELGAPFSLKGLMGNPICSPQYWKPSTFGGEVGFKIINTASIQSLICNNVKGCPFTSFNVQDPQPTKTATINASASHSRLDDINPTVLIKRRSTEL
Kind of data set: Inhibition of LPS-induced COX-2 in mouse J774 cells using arachidonic acid as substrate assessed as inhibition of prostaglandin E2 production at 10 uM preincubated for 15 mins followed by substrate addition measured after 30 mins by RIA. Format: cell-based.

The target in data set [6] is T3, Prostaglandin G/H synthase 1 (Mus musculus) (UniProt P22437).
T3 sequence (whole entry): T1 sequence (P22437 whole entry)
Kind of data set: Inhibition of COX-1 in mouse J774 cells using arachidonic acid as substrate assessed as inhibition of prostaglandin E2 production at 10 uM preincubated for 15 mins followed by substrate addition measured after 30 mins by RIA. The data set is classed as cell-based. The method, boiled down:
as §3

Data set [7] deals with Mus musculus. In words: Analgesic activity in Swiss albino mouse assessed as reduction of acetic acid-induced writhing at 3 mg/kg, po measured every 10 mins after 5 mins of administration relative to control. Format: functional. On the set-up: scale not given: the % may be the effect or the level left. The procedure, abridged: as §1
For data set [8], the system named is Mus musculus. Kind of data set: Analgesic activity in Swiss albino mouse assessed as reduction of acetic acid-induced writhing at 10 mg/kg, po measured every 10 mins after 5 mins of administration relative to control. The arrangement: scale not given: the % may be the effect or the level left. The data set is classed as functional. The procedure, abridged:
as §1

Data set [9] concerns Mus musculus. Kind of data set: Analgesic activity in Swiss albino mouse assessed as reduction of acetic acid-induced writhing at 20 mg/kg, po measured every 10 mins after 5 mins of administration relative to control. The data set is classed as functional. The arrangement: scale not given: the % may be the effect or the level left. The method, boiled down:
as §1

Data set [10] concerns Thoracic aorta. In words: Ex vivo vasorelaxant activity in Wistar rat endothelium thoracic aortic ring assessed as reduction of KCl-induced contraction at 0.001 uM to 10 uM relative to control. The data set is classed as functional. The method, boiled down: as §2
Data set [11] concerns Thoracic aorta. In words: Ex vivo vasorelaxant activity in Wistar rat endothelium thoracic aortic ring assessed as reduction of KCl-induced contraction. Format: functional, tissue-based. The procedure, abridged:
as §2

Data set [12] relates to Mus musculus. Kind of data set: Analgesic activity in Swiss albino mouse assessed as reduction of acetic acid-induced writhing at 40 mg/kg, po measured every 10 mins after 5 mins of administration relative to control. The data set is classed as functional. The arrangement: scale not given: the % may be the effect or the level left. The procedure, abridged: as §1
The target in data set [13] is T4, Prostaglandin G/H synthase 2 (Mus musculus, UniProt Q05769).
T4 sequence (Q05769 whole entry): T2 sequence (whole entry)
In words: Inhibition of LPS-induced COX-2 in mouse J774 cells using arachidonic acid as substrate assessed as inhibition of prostaglandin E2 production preincubated for 15 mins followed by substrate addition measured after 30 mins by RIA. The data set is classed as cell-based.

The nature of data set [14]: Metabolic stability in Sprague-Dawley rat plasma assessed as compound remaining after 120 mins by LC-MS/MS analysis. The settings on record: read-out: Stability. The data set is classed as ADME, cell-free. The method, boiled down: (§4)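 Compound (12 µL of 1 mM DMSO solution into 588 µL medium) incubated in PBS pH 7.4, pepsin-free SGF pH 1.5, or EDTA rat plasma. Aliquots taken at 0, 30, 60, 120 min and quenched with ice-cold acetonitrile containing internal standard; parent remaining as percent.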

A short description of data set [15]: Metabolic stability in Sprague-Dawley rat plasma assessed as compound remaining after 60 mins by LC-MS/MS analysis. The data set is classed as ADME, cell-free. The settings on record: read-out: Stability. The method, boiled down:
as §4

A short description of data set [16]: Metabolic stability in Sprague-Dawley rat plasma assessed as compound remaining after 30 mins by LC-MS/MS analysis. The data set is classed as ADME, cell-free. The settings on record: read-out: Stability. The method, boiled down:
as §4

The nature of data set [17]: Stability of the compound in simulated gastric fluid assessed as compound remaining at pH 1.5 after 120 mins by LC-MS/MS analysis. The data set is classed as physicochemical. The settings on record: read-out: Stability. The method, boiled down: (§5)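 1 mM DMSO stock added to 0.01 M PBS (pH 7.4) or 0.05 M simulated gastric fluid without pepsin (pH 1.5 with HCl); incubated in hybridisation oven; aliquots at 0, 30, 60, 120 min quenched with ice-cold acetonitrile containing internal standard; parent remaining (%) measured.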

Data set [18] can be described thus: Stability of the compound in simulated gastric fluid assessed as compound remaining at pH 1.5 after 60 mins by LC-MS/MS analysis. The data set is classed as physicochemical. The following applies: read-out: Stability. The procedure, abridged: as §5
A short description of data set [19]: Solubility of the compound in phosphate buffer saline at pH 7.4 after 90 mins by HPLC analysis. The data set is classed as physicochemical. The procedure, abridged:
(§6)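 DMSO stock (20 mM) diluted 2 µL into 198 µL PBS 0.01 M pH 7.4 or pepsin-free SGF 0.05 M pH 1.5, duplicate wells, shaken 90 min at 300 rpm. Filtrates analysed by HPLC with photodiode-array detection against seven-point standards (1–200 µM).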

Data set [20] can be described thus: Solubility of the compound in simulated gastric fluid at pH 1.5 after 90 mins by HPLC analysis. Format: ADME. The method, boiled down:
as §6

A short description of data set [21]: Stability of the compound in phosphate buffer saline assessed as compound remaining at pH 7.4 after 30 mins by LC-MS/MS analysis. The data set is classed as physicochemical. The settings on record: read-out: Stability. The method, boiled down:
as §5

The nature of data set [22]: Stability of the compound in phosphate buffer saline assessed as compound remaining at pH 7.4 after 120 mins by LC-MS/MS analysis. Format: physicochemical. The settings on record: read-out: Stability. The procedure, abridged: as §4
The nature of data set [23]: Stability of the compound in simulated gastric fluid assessed as compound remaining at pH 1.5 after 30 mins by LC-MS/MS analysis. Format: physicochemical. The settings on record: read-out: Stability. The method, boiled down:
as §5

Data set [24] in a line: Stability of the compound in phosphate buffer saline assessed as compound remaining at pH 7.4 after 60 mins by LC-MS/MS analysis. The data set is classed as physicochemical. The following applies: read-out: Stability. The method, boiled down: as §5

The IC50 is the concentration that gives 50% inhibition. What is called inhibition is how much of the control response was suppressed. What is called Emax is the greatest response seen or fitted, relative to the assay's reference. The term solubility denotes how much of the substance goes into solution per volume.

Values after ≈ are worked out from the molar mass of the structure shown. Active and inactive are the calls of the source. The calls are words filed in the database; no cut-off is given here.

With `Cc1c(CC(=O)NC(CCO[N+](=O)[O-])C(=O)O)cc(-c2ccc(S(C)(=O)=O)cc2)n1-c1ccc(F)cc1` (racemic), the Activity entry in data set [1] was “Dose-dependent effect”; in data set [7], 0%; in data set [8] it was 30%; in data set [9] it was 54%. In data set [2], the outcome was inactive. In addition, the Ratio IC50 in data set [3] is > 6.2. For the same compound, the IC50 in [4] is > 10000 nM. The results for the inhibition in data set [5] and in data set [6] were 89% and 6%, respectively.
Consider `Cc1c(CC(=O)NCCCO[N+](=O)[O-])cc(-c2ccc(S(C)(=O)=O)cc2)n1-c1cccc(F)c1`, for which the Activity entry is “Dose-dependent effect” in data set [1], 30% in [12], 0% in [8] and 8.6% in data set [9]. Also, the Emax in data set [10] worked out at 69%. The result in data set [2] was inactive. The IC50 is 1660 nM in data set [11], 250 nM in data set [13] and > 10000 nM in [4]. In addition, the Ratio IC50 in data set [3] is > 40. The inhibition in [5] was determined as 100%; in data set [6] it was 0%.
For `Cc1c(C(N)C(=O)OCCO[N+](=O)[O-])cc(-c2ccc(S(C)(=O)=O)cc2)n1-c1ccc(F)cc1` (configuration not stated), the remaining at 2 h is 0% in data set [14], 100% in data set [17] and 75% in data set [22]. The remaining at 1 h is 0% in data set [15], 100% in [18] and 75% in data set [24]. Further, the remaining at 0.5 h was 0% in data set [16], 75% in data set [21] and 100% in data set [23]. The solubility at 1.5 h in data set [19] is 80 µM (≈ 39.3 µg/mL); in data set [20] it was > 200 µM.
